Measured values as given in ChEMBL document CHEMBL3525907, “Studies on the metabolism and biological activity of the epimers of sulindac” (Drug Metab Dispos, 2011).
Activity calls are given as the source filed them. The rule behind the calls is not given here.

Tests used:
Cytochrome P450 2C9 = Cytochrome P450 2C9 (Homo sapiens, UniProt P11712); assay: Drug metabolism assessed as human recombinant CYP2C9-mediated sulindac sulfone formation measured per pmol of protein at 200 uM after 90 mins by HPLC analysis; type: ADME; conditions: recombinant enzyme, 1.5 h
In short: (§1)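 Recombinant rat or human P450 Supersomes (some with cytochrome b5, variable reductase) incubated with (R)-sulindac at 500 μM or (S)-sulindac at 200 μM plus NADPH-regenerating system in 100 mM potassium phosphate pH 7.4 at 37°C, linear up to 90 min; acetonitrile stop; sulfone by C18 HPLC at 330 nm; ≥3 runs; pmol/pmol enzyme/h, mean ± S.E.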

Cytochrome P450 1A1 = Cytochrome P450 1A1 (Rattus norvegicus, UniProt P00185); assay: Drug metabolism assessed as rat recombinant CYP1A1-mediated sulindac sulfone formation measured per pmol of protein at 200 uM after 90 mins by HPLC analysis; type: ADME; conditions: recombinant enzyme, 1.5 h; in short: as §1
Cytochrome P450 3A4 = Cytochrome P450 3A4 (Homo sapiens, UniProt P08684); assay: Drug metabolism assessed as human recombinant CYP3A4-mediated sulindac sulfone formation measured per pmol of protein at 200 uM after 90 mins by HPLC analysis; type: ADME; conditions: recombinant enzyme, 1.5 h; in short: as §1
MRC5 = assay: Cytoprotective activity in TBHP-induced human MRC5 cells at 500 uM incubated for 48 hrs prior to TBHP-challenge measured after 2 hrs; type: functional, cell-based
In short: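 Normal lung cells preincubated 48 h with 500 μM (R)- or (S)-sulindac or no drug, then challenged with TBHP; viability expressed as percent of cells not exposed to TBHP; mean and S.E. of five repeats; p < 0.05 versus no-drug controls.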

Cytochrome P450 2C8 = Cytochrome P450 2C8 (Homo sapiens, UniProt P10632); assay: Drug metabolism assessed as human recombinant CYP2C8-mediated sulindac sulfone formation measured per pmol of protein at 200 uM after 90 mins by HPLC analysis; type: ADME; conditions: recombinant enzyme, 1.5 h; in short: as §1
Cytochrome P450 2C19 = Cytochrome P450 2C19 (Homo sapiens, UniProt P33261); assay: Drug metabolism assessed as human recombinant CYP2C19-mediated sulindac sulfone formation measured per pmol of protein at 200 uM after 90 mins by HPLC analysis; type: ADME; conditions: recombinant enzyme, 1.5 h; in short: as §1
Cytochrome P450 2D6 = Cytochrome P450 2D6 (Homo sapiens, UniProt P10635); assay: Drug metabolism assessed as human recombinant CYP2D6-mediated sulindac sulfone formation measured per pmol of protein at 200 uM after 90 mins by HPLC analysis; type: ADME; conditions: recombinant enzyme, 1.5 h; in short: as §1
Cytochrome P450 1B1 = Cytochrome P450 1B1 (Homo sapiens, UniProt Q16678); assay: Drug metabolism assessed as human recombinant CYP1B1-mediated sulindac sulfone formation measured per pmol of protein at 200 uM after 90 mins by HPLC analysis; type: ADME; conditions: recombinant enzyme, 1.5 h; in short: as §1
Cytochrome P450 1A2 [1] = target: Cytochrome P450 1A2 (Homo sapiens, UniProt P05177); assay: Drug metabolism assessed as human recombinant CYP1A2-mediated sulindac sulfone formation measured per pmol of protein at 200 uM after 90 mins by HPLC analysis; type: ADME; conditions: recombinant enzyme, 1.5 h; in short: as §1
Cytochrome P450 3A2 = Cytochrome P450 3A2 (Rattus norvegicus, UniProt P05183); assay: Drug metabolism assessed as rat recombinant CYP3A2-mediated sulindac sulfone formation measured per pmol of protein at 200 uM after 90 mins by HPLC analysis; type: ADME; conditions: recombinant enzyme, 1.5 h; in short: as §1
[2] = target: Mitochondrial peptide methionine sulfoxide reductase (Rattus norvegicus, UniProt Q923M1); assay: Drug metabolism in rat liver S100 fraction assessed as MSRA-mediated reduced product formation measured per mg of protein at 200 uM by HPLC analysis; type: ADME, tissue-based
Cytochrome P450 2B1 = Cytochrome P450 2B1 (Rattus norvegicus, UniProt P00176); assay: Drug metabolism assessed as rat recombinant CYP2B1-mediated sulindac sulfone formation measured per pmol of protein at 200 uM after 90 mins by HPLC analysis; type: ADME; conditions: recombinant enzyme, 1.5 h; in short: as §1
Cytochrome P450 1A2 [3] = target: Cytochrome P450 1A2 (Rattus norvegicus, UniProt P04799); assay: Drug metabolism assessed as rat recombinant CYP1A2-mediated sulindac sulfone formation measured per pmol of protein at 200 uM after 90 mins by HPLC analysis; type: ADME; conditions: recombinant enzyme, 1.5 h; in short: as §1
A549 = assay: Potentiation of TBHP-induced cytotoxicity in human A549 cells at 500 uM incubated for 48 hrs prior to TBHP-challenge measured after 2 hrs; type: functional, cell-based
Plasma [4] = assay: Drug metabolism in Sprague-Dawley rat plasma treated with (R)-Sulindac at 2 mg, ip after 0.5 to 4 hrs by HPLC analysis; conditions: in vivo
Brain [5] = assay: Drug metabolism in Sprague-Dawley rat brain treated with (S)-Sulindac at 2 mg, ip after 0.5 to 4 hrs by HPLC analysis; conditions: in vivo
Liver [6] = assay: Drug metabolism in Sprague-Dawley rat liver treated with (S)-Sulindac at 2 mg, ip after 0.5 to 4 hrs by HPLC analysis; conditions: in vivo
Zone of skin [7] = assay: Drug metabolism in Sprague-Dawley rat skin treated with (S)-Sulindac at 2 mg, ip after 0.5 to 4 hrs by HPLC analysis; conditions: in vivo
Plasma [8] = assay: Drug metabolism in Sprague-Dawley rat plasma treated with (S)-Sulindac at 2 mg, ip after 0.5 to 4 hrs by HPLC analysis; conditions: in vivo
Zone of skin [9] = assay: Drug metabolism in Sprague-Dawley rat skin treated with (R)-Sulindac at 2 mg, ip after 0.5 to 4 hrs by HPLC analysis; conditions: in vivo
Liver [10] = assay: Drug metabolism in Sprague-Dawley rat liver treated with (R)-Sulindac at 2 mg, ip after 0.5 to 4 hrs by HPLC analysis; conditions: in vivo
Liver microsome = assay: Drug metabolism in rat liver microsomes at 200 µM after 60 mins by HPLC analysis in presence of NADPH; conditions: 1 h
Brain [11] = assay: Drug metabolism in Sprague-Dawley rat brain treated with (R)-Sulindac at 2 mg, ip after 0.5 to 4 hrs by HPLC analysis; conditions: in vivo
[12] = Retention time in rat plasma measured after 4 hrs ip injection of sulindac; type: physicochemical, organism-based; conditions: in vivo

Chain of Cytochrome P450 2B1 (P00176 whole entry): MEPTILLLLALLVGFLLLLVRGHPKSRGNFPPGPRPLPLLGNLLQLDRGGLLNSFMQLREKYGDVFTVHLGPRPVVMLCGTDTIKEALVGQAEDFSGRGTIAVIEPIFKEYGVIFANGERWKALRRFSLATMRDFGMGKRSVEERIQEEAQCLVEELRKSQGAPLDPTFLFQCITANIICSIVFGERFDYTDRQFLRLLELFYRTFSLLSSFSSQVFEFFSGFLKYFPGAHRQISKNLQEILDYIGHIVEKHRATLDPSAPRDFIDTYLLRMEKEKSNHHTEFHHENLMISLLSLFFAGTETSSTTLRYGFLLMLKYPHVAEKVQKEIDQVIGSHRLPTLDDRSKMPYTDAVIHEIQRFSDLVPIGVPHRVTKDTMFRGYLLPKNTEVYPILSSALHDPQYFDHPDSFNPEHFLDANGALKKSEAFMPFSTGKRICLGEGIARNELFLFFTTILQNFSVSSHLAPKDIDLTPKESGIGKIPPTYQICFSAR
Chain of Cytochrome P450 2C9 (P11712 whole entry): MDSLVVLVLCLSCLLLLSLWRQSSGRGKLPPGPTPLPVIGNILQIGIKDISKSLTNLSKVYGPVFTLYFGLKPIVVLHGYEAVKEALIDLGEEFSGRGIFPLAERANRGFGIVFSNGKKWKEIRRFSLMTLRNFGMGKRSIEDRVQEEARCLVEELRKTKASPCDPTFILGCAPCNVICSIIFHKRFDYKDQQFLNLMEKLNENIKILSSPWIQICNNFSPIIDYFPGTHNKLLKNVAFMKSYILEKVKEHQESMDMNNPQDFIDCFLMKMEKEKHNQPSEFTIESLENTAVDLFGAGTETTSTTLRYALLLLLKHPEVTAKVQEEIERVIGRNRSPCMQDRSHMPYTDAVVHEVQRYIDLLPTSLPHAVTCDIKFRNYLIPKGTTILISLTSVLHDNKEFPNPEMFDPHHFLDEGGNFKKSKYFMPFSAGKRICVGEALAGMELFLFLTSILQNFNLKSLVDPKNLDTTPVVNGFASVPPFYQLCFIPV
Chain of Cytochrome P450 2C19 (P33261 whole entry): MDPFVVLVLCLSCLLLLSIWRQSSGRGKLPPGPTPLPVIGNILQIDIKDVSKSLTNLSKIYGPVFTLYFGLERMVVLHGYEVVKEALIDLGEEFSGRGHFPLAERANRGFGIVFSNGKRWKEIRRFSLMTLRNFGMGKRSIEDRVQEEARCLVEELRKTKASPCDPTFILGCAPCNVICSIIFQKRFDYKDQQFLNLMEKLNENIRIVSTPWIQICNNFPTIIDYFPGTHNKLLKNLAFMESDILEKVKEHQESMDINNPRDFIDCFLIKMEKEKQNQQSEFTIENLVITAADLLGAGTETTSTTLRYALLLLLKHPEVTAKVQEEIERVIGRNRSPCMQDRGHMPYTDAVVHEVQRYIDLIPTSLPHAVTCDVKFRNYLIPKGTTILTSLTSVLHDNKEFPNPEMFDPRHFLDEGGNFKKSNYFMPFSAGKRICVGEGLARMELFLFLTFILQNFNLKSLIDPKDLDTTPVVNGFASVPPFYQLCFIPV
Chain of Cytochrome P450 1B1 (Q16678 whole entry): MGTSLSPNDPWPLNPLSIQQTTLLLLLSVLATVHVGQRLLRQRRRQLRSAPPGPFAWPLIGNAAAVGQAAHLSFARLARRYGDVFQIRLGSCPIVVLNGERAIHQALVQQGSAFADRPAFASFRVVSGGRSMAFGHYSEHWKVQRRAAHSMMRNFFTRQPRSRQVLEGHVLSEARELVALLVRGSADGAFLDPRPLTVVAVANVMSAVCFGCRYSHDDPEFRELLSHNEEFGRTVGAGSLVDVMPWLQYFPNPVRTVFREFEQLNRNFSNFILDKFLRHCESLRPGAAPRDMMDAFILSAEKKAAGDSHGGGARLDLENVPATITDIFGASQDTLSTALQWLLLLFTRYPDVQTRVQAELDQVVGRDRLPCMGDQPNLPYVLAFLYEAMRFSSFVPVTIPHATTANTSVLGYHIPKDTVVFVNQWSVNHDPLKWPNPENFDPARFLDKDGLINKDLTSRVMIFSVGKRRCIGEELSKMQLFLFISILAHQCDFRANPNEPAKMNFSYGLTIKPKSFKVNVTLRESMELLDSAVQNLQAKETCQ
Chain of Cytochrome P450 3A4 (P08684 whole entry): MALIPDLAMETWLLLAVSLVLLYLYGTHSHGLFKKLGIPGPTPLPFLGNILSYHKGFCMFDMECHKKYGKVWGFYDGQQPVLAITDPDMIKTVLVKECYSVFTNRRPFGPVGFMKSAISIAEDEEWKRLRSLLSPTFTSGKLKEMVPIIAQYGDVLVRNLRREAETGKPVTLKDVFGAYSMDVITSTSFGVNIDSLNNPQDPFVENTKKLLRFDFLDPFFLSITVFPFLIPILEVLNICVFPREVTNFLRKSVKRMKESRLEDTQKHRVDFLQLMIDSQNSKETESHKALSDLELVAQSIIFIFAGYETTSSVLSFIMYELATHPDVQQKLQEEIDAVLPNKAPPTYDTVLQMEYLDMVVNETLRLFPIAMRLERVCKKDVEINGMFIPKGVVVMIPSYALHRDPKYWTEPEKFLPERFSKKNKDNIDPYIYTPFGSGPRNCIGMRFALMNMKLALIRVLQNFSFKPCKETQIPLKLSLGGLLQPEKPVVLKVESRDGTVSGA
Chain of Cytochrome P450 3A2 (P05183 whole entry): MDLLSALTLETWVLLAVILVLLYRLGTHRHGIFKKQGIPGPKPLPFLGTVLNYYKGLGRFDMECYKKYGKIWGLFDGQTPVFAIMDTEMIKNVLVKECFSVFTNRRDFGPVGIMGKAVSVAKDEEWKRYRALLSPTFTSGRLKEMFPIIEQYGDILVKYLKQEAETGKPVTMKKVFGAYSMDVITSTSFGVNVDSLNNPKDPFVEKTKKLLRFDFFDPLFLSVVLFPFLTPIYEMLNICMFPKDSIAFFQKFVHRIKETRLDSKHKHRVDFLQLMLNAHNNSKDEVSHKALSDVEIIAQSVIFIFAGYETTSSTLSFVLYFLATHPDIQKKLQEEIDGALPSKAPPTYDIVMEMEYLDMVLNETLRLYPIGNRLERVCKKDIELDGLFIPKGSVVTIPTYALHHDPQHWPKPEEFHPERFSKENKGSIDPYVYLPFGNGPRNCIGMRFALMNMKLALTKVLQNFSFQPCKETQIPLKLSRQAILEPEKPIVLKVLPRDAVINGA
Chain of Cytochrome P450 1A1 (P00185 whole entry): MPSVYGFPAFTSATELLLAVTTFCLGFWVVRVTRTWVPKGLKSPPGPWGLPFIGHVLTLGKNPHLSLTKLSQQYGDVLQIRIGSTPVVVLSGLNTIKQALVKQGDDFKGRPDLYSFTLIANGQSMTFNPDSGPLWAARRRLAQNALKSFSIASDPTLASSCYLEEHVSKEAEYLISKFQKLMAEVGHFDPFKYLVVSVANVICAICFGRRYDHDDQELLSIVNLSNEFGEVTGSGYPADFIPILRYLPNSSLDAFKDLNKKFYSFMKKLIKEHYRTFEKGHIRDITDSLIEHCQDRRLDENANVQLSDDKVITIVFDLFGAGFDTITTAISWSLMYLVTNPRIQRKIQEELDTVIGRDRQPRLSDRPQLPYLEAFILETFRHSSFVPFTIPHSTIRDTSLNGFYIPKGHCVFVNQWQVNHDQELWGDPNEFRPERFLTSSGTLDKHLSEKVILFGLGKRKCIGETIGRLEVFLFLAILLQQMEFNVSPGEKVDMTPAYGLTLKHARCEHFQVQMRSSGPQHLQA
Chain of Cytochrome P450 1A2 (Rattus norvegicus, UniProt P04799) (P04799 whole entry): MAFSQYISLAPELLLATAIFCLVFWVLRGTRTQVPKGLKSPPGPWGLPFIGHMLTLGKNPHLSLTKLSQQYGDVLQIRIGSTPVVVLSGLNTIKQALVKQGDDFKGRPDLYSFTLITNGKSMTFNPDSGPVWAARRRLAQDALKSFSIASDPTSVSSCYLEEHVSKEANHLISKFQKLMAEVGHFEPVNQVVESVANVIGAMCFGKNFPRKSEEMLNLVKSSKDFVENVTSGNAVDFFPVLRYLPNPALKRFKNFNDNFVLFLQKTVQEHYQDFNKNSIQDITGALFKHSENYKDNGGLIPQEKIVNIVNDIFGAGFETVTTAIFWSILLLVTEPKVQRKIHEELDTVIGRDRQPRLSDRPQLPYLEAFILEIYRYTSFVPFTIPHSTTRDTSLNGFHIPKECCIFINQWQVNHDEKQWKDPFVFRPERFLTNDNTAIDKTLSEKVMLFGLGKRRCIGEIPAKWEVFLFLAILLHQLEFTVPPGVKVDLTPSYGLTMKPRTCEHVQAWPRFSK
Chain of Cytochrome P450 2C8 (P10632 whole entry): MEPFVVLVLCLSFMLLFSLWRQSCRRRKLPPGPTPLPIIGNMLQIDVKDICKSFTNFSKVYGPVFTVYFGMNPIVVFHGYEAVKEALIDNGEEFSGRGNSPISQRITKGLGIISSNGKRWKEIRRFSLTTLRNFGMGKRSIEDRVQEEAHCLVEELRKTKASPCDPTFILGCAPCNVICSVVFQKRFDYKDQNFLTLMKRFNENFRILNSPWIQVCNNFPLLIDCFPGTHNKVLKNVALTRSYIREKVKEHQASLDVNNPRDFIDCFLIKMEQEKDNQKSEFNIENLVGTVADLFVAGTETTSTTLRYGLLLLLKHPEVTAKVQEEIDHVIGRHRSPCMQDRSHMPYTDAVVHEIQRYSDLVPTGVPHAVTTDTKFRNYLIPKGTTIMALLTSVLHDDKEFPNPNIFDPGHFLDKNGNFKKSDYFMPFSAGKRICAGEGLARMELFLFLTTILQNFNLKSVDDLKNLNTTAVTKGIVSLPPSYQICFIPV
Chain of Mitochondrial peptide methionine sulfoxide reductase (Q923M1 whole entry): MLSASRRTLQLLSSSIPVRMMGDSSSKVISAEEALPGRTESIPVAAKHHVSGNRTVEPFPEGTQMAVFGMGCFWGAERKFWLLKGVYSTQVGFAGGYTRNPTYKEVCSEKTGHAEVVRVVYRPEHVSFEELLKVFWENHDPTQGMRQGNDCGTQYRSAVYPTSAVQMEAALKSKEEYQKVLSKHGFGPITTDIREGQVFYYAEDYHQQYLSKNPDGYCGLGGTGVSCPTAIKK

Drug metabolism (Plasma [4])	Drug metabolism (Brain [5])	Drug metabolism (Liver [6])	Drug metabolism (Zone of skin [7])	Drug metabolism (Plasma [8])	Drug metabolism (Zone of skin [9])	Drug metabolism (Liver [10])	Drug metabolism (Brain [11])	Retention_time [12]	SMILES	further results
–	–	–	–	–	–	–	–	–	CC1=C(CC(=O)O)c2cc(F)ccc2/C1=C\c1ccc([S@+](C)[O-])cc1	Drug metabolism (Cytochrome P450 2C9): metabolite_not_detected; Drug metabolism (Cytochrome P450 1A1): 22 pmol/h; Drug metabolism (Cytochrome P450 3A4): 29 pmol/h; Activity (MRC5): Active; Drug metabolism (Cytochrome P450 2C8): metabolite_not_detected; Drug metabolism (Cytochrome P450 2C19): metabolite_not_detected; Drug metabolism (Cytochrome P450 2D6): metabolite_not_detected; Drug metabolism (Cytochrome P450 1B1): 0 pmol/h; Drug metabolism (Cytochrome P450 1A2 [1]): 34 pmol/h; Drug metabolism (Cytochrome P450 3A2): metabolite_not_detected; Drug metabolism [2]: metabolite_detected; Drug metabolism (Cytochrome P450 2B1): metabolite_not_detected; Drug metabolism (Cytochrome P450 1A2 [3]): 24 pmol/h; Activity (A549): Active
metabolite_detected	metabolite_detected	metabolite_detected	metabolite_detected	metabolite_detected	metabolite_detected	metabolite_detected	metabolite_detected	1.5 min	CC1=C(CC(=O)O)c2cc(F)ccc2/C1=C\c1ccc(S(C)(=O)=O)cc1 [EXISULIND]	Drug metabolism (Liver microsome): metabolite_detected
metabolite_detected	metabolite_detected	metabolite_detected	metabolite_detected	metabolite_detected	metabolite_detected	metabolite_detected	metabolite_detected	7.1 min	CSc1ccc(/C=C2/C(C)=C(CC(=O)O)c3cc(F)ccc32)cc1 [SULINDAC SULFIDE]	–
